# Data: the RNAGym collection of RNA variant scans (doi:10.1126/science.aae0568)
# Variants at the floor of the assay were thinned out.
# B1: tRNA (parent)
# chain: GUUCCGUUGGCGUAAUGGUAACGCGUCUCCCUCCUAAGGAGAAGACUGCGGGUUCGAGUCCCGUACGGAACG
# Variants of: B1
# Experiment: yeast fitness relative to wild type (ratio to wild type); higher = fitter; tRNA-Arg(CCU), competitive growth, 37 C, YPD
# How it was run: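 Gene amplicons from the start population and from each of six end populations were read by 100-nucleotide paired-end sequencing. Those end populations came from pooled Saccharomyces cerevisiae strains carrying tRNA-Arg(CCU) gene variants at the native locus, competed in YPD at 37°C for 24 hours. Fitness relative to wild type was worked out from changes in genotype frequencies. Genotypes needed ≥ 100 starting reads, and estimates < 0.5 were set to 0.5.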
row,Variant,yeast fitness
1,GUUCCGUUGGCGUGAUGGUAACGCGUCUCCCUCCUAAGGAGAAGAAUGCGGGUUCGAGUCCCGUACGGAACG [A14G C46A],0.873
2,GUUCCGUUGGCGUGAUAGUAACACGUCGCCCUCCUAAGGAGAAGACUGCGGGUUCGAGUCCCGUACGGAACG [A14G G17A G23A U28G],≤ 0.5
3,GUUCCGUUGGCGUGAUCGUAACGCGUCUCCCUCCUCAGGAGAAGACUAGGAGUUCGAGUCCCGUACGGAACG [A14G G17C A36C G48A C49G G51A],≤ 0.5
4,GUUCCGUUGGCGUGAUGGUAACGCGUCUGCCUCCUUAGGAGAAGAGUGCGGGUUCGAGUCCCGUACGGAACG [A14G C29G A36U C46G],≤ 0.5
5,GUUCCGUUGGCGUGAUGGUAACGCGUCUCCCUCCUAAGGAGAAGAUUGCCGGUUUGUGUCCGGUACGGAUCG [A14G C46U G50C C55U A57U C62G A70U],0.54
6,GUUCCGUUGGCGUGAUGGUAACGCGUCUCCGUCCUAAGGAGAAGACUGCGGGUUCGCGUCCCGUCCGGAACG [A14G C31G A57C A65C],≤ 0.5
7,GUUCCGUUGGCGUGAUGGUAACGCGUCUCCAUCGUAAGGAGACGACUGCGGGUUCGAGUCCCGUACGGAACG [A14G C31A C34G A43C],≤ 0.5
8,GUUCCGUUGGCGUGAUGGUAACGCGUCUCCUUUCUAAGGAGAAGCCUACGGGUUCGAGUCCCGUACGGAACG [A14G C31U C33U A45C G48A],0.626
9,GUUCCGUUGGCGUGAUGGUAACGCGUCUGCCUCCUAAGGAGAAGAUUGCGGGUUCGGGUCUCGUACGGAACG [A14G C29G C46U A57G C61U],≤ 0.5
10,GUUCCGUUGGCGUGAUGAUAAGGCGUCUCCCUCCUAAGGAGAAGACUGCGGGUUCGAGUCCCGUACGGAACG [A14G G18A C22G],≤ 0.5
11,GUUCCGUUGGCGUGAUAGUAACGCGUCUCCCUCCUAAGGAGAAGACUGCGGGUUCGCGUCCCGUACGGAACG [A14G G17A A57C],≤ 0.5
12,GUUCCGUUGGCGUGAUGGUAACGCGUCUUCCUCCUAAGGAAAAGACUGCGGGUGUGAGUCCCGUACGGUACG [A14G C29U G41A U54G C55U A69U],≤ 0.5
13,GUUCCGUUGGCGUGAUGGUAACGCGUUUCCCUCCUAAGGAGAAGAAUGCGGGUUCGAGUCCCGUACGGAACG [A14G C27U C46A],0.673
14,GUUCCGUUGGCGUGAUGGUAACGCGUCUCACUCGUAAGGAGAAGACUGCGGGUUCGAGUCCCGUACGGAACG [A14G C30A C34G],0.508
15,GUUCCGUUGGCGUGAUGGUAACGCGUCUCCCUCAUAAGGAGAAGACUGCGGGUUCGAGUCCGGUACGCAACG [A14G C34A C62G G68C],0.763
16,GUUCCGUUGGCGUGAUGGUAACGCGUCUCCCUCCUAAGGAGAAGACUGGGGGUUCGAGUCCCGUACGGUACG [A14G C49G A69U],0.566
17,GUUCCGUUGGCGUGAUGGUAACGCGUCUCCCUCGUAAGGAGAAGUCUGCGGGUUCGAGUCCCGUACGGAACG [A14G C34G A45U],≤ 0.5
18,GUUCCGUUGGCGUGAUGGUAACGCGUCUGCUUCCUAAGGAGAAGACUGCGGGUUCGAGUCCCGUACGGAACG [A14G C29G C31U],0.6
19,GUUCCGUUGGCGUGAUGGUAACGCGUCUCCGUCCUAAGGAGAAGACUGCGGGUUCGAGUCCCGUACGGAACG [A14G C31G],0.945

row,Variant,yeast fitness
1,GUUCCGUUGGCGUGAUCGUAAGGCGUCUCCCUCCUAAGGAGAAGACUGCGGGUUCGAGUCCCGUACGGAACG [A14G G17C C22G],≤ 0.5
2,GUUCCGUUGGCGUGAUGGUAACGCGUUUCCCUCCUAAGGAGAAGACAGCGGGUUCGAGUCCUGUAUGGAACG [A14G C27U U47A C62U C66U],≤ 0.5
3,GUUCCGUUGGCGUGAUGCUAACGCGUCUCCAUCCUAAGGAGAAGACUGCGGGUUCGAGUCCCGUACGGAACG [A14G G18C C31A],≤ 0.5
4,GUUCCGUUGGCGUGAUGGUAACGCGUCUCCCUCGUAAGGAGAAGACUGCGGGUUCGAGUCCCGUUAGGAACG [A14G C34G A65U C66A],≤ 0.5
5,GUUCCGUUGGCGUGAUGGUAACGCGUCUCCCUCGUAAGGAGACGACUGCGGGUUCGAGUCCAGUAAGGAACG [A14G C34G A43C C62A C66A],≤ 0.5
6,GUUCCGUUGGCGUGAUGGUAACGCGUCUCCCUCCUAAGGAGAAGACUGAGGGUUCGAGUCCCGUACGGAACG [A14G C49A],0.694
7,GUUCCGUUGGCGUGAUGGUAACGCGUUUCCCUCCUAAGGAGAAGACUGAGGGAUCGAGUCUCGUACGGAACG [A14G C27U C49A U53A C61U],≤ 0.5
8,GUUCCGUUGGCGUGAUGCUAACGCGUCUCUCUCUUAAGGAGAAGACUGCGGGUUCGAGUCGCGUACGGAACG [A14G G18C C30U C34U C61G],≤ 0.5
9,GUUCCGUUGGCGUGAUGGUAACGCGUCUGCCUCCUAAGGAGCAGACUGCGGGUUCGAGUCCCGUACGGAACG [A14G C29G A42C],≤ 0.5
10,GUUCCGUUGGCGUGAUAGUAACGCGUCUCCCUCCUAAGGAGAACACUGCGGGUUCGAGUCCCGUUCGGAACG [A14G G17A G44C A65U],≤ 0.5
11,GUUCCGUUGGCGUGAUGGUAACGCGUGUCCCUCGUAUGGAGAAGACUGCGGGUUCGAGUCCCGUACGGAACG [A14G C27G C34G A37U],0.61
12,GUUCCGUUGGCGUGAUGGUAACGCGUCUCCCUCUUAAGGAGAAGACUGCGGGUUCGAGUCCCGUACGGAACG [A14G C34U],0.62
13,GUUCCGUUGGCGUGAUGGUAACGCGUCUUCCUCCUAAGAAGAAGACUGCGGGUUCGAGUCCCGUACGGAACG [A14G C29U G39A],0.574
14,GUUCCGUUGGCGUGAUGGUAACGCGUCUCUCUCCUAAGGAGAAGUCUGCGGGUUCGAGUCCCGUACGGAACG [A14G C30U A45U],0.675
15,GUUCCGUUGGCGUGAUGGUAACGCGUCUCCCUCCUAAGGAGAAGACUGCGGGUUCGAGUCCGGUACGGAACG [A14G C62G],0.688
16,GUUCCGUUGGCGUGAUGGUAACGCGUCUCUCUCCUAAGGAGAAGAAUGCGGGUUCGAGUCCCGUACGGAACG [A14G C30U C46A],0.763
17,GUUCCGUUGGCGUGAUGGUAACGCGUCUCCUUCUUAAAGAGAAGAUUGCGGGUUCGAGUCCCGUACGGAACG [A14G C31U C34U G38A C46U],≤ 0.5
18,GUUCCGUUGGCGUGAUGAUAACGCGUCUCCCUCCUAAGGAGAAGACUGCGGGUUCGAGUCCCGUACGGAACG [A14G G18A],0.63
